pIC50: −log10 of the molar value.
Experiments:
[1] = tested on: HT-29; assay: Cytotoxicity against human HT-29 cells after 48 hrs by MTT assay; format: functional, cell-based; conditions: HT-29, 48 h
[2] = tested on: HepG2; assay: Cytotoxicity against human HepG2 cells after 48 hrs by MTT assay; format: functional, cell-based; conditions: HepG2, 48 h
[3] = tested on: HL-60; assay: Cytotoxicity against human HL60 cells after 48 hrs by MTT assay; format: functional, cell-based; conditions: HL-60, 48 h
[4] = tested on: K562; assay: Cytotoxicity against human K562 cells after 48 hrs by MTT assay; format: functional, cell-based; conditions: K562, 48 h
[5] = tested on: A549; assay: Cytotoxicity against human A549 cells after 48 hrs by MTT assay; format: functional, cell-based; conditions: A549, 48 h
[6] = Cytotoxicity against human BEAS2B cells after 48 hrs by MTT assay; format: cell-based; conditions: BEAS-2B
Procedure, shortened: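 Beas-2B immortalized, non-cancerous bronchial epithelial cells grown in RPMI-1640 or DMEM with 10% FBS, 5% CO2, 37°C. Cells were seeded and allowed to adhere 12 h before compound addition, then exposed for 48 h. DMSO negative and cisplatin positive controls were included. Viability was measured by MTT absorbance at 595 nm, and IC50 was calculated by the Reed–Muench method.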

[7] = tested on: K562; assay: Selectivity index, ratio of IC50 for human BEAS2B cells to IC50 for human K562 cells; format: functional
[8] = tested on: HT-29; assay: Selectivity index, ratio of IC50 for human BEAS2B cells to IC50 for human HT-29 cells; format: functional
[9] = Selectivity index, ratio of IC50 for human BEAS2B cells to IC50 for human HL60 cells; format: functional
[10] = tested on: A549; assay: Selectivity index, ratio of IC50 for human BEAS2B cells to IC50 for human A549 cells; format: functional
[11] = tested on: HepG2; assay: Selectivity index, ratio of IC50 for human BEAS2B cells to IC50 for human HepG2 cells; format: functional

Compound: CO[C@@H]1C=C[C@@]23c4cc5c(cc4C(=O)O[C@H]2CN(C)[C@H]3C1)OCO5
- pIC50 [1]: < 5.00
- pIC50 [2]: < 5.00
- pIC50 [3]: < 5.00
- pIC50 [4]: < 5.00
- pIC50 [5]: < 5.00

Compound: CN1Cc2cc3c(cc2-c2ccccc21)OCO3
- pIC50 [1]: < 5.00
- pIC50 [2]: < 5.00
- pIC50 [3]: < 5.00
- pIC50 [4]: < 5.00
- pIC50 [5]: < 5.00

Compound: CCOC(=O)CCCn1c(=O)c2cc3c(cc2c2ccccc21)OCO3
- pIC50 [1]: < 5.00
- pIC50 [2]: < 5.00
- pIC50 [3]: < 5.00
- pIC50 [6]: 4.44
- pIC50 [4]: < 5.00
- pIC50 [5]: < 5.00

Compound: O=c1c2cc3c(cc2c2ccccc2n1CCc1ccccc1)OCO3
- pIC50 [1]: 5.64
- pIC50 [2]: 5.85
- pIC50 [3]: 6.09
- Ratio IC50 [7]: 10
- Ratio IC50 [8]: 3.2
- pIC50 [6]: 5.14
- pIC50 [4]: 6.15
- Ratio IC50 [9]: 9
- pIC50 [5]: 4.89
- Ratio IC50 [10]: 0.56
- Ratio IC50 [11]: 5.2

Compound: CC(C)CCn1c(=O)c2cc3c(cc2c2ccccc21)OCO3
- pIC50 [1]: < 5.00
- pIC50 [2]: < 5.00
- pIC50 [3]: < 5.00
- pIC50 [4]: < 5.00
- pIC50 [5]: < 5.00

Compound: Cn1c(=O)c2cc3c(cc2c2ccccc21)OCO3
- pIC50 [1]: < 5.00
- pIC50 [2]: < 5.00
- pIC50 [3]: < 5.00
- pIC50 [4]: < 5.00
- pIC50 [5]: < 5.00

Compound: COc1cc2c(c(OC)c1OC)[C@@H](OC)O[C@@H]1CC=C3CCN(C)[C@H]3[C@H]21
- pIC50 [1]: < 5.00
- pIC50 [2]: < 5.00
- pIC50 [3]: < 5.00
- pIC50 [4]: < 5.00
- pIC50 [5]: < 5.00

Compound: CCOC(=O)CCn1c(=O)c2cc3c(cc2c2ccccc21)OCO3
- pIC50 [1]: < 5.00
- pIC50 [2]: < 5.00
- pIC50 [3]: < 5.00
- pIC50 [6]: < 4.40
- pIC50 [4]: < 5.00
- pIC50 [5]: < 5.00

Compound: CO[C@@H]1C=C[C@@]23c4cc5c(cc4C(O)[N+](C)(C[C@@H]2O)[C@H]3C1)OCO5.[Cl-] (mixture of isomers)
- pIC50 [1]: 5.92
- pIC50 [2]: 5.82
- pIC50 [3]: 6.04
- Ratio IC50 [7]: 3.7
- Ratio IC50 [8]: 3.1
- pIC50 [6]: 5.43
- pIC50 [4]: 6.00
- Ratio IC50 [9]: 4.1
- pIC50 [5]: 5.96
- Ratio IC50 [10]: 3.4
- Ratio IC50 [11]: 2.5

Compound: CO[C@H]1C=C[C@@]23c4cc5c(cc4CN(C)[C@@H]2C(=O)N(C)[C@H]3C1)OCO5 (relative stereo)
- pIC50 [1]: < 5.00
- pIC50 [2]: < 5.00
- pIC50 [3]: < 5.00
- pIC50 [4]: < 5.00
- pIC50 [5]: < 5.00

Compound: CO[C@@H]1C=C[C@@]23c4cc5c(cc4CN(C[C@@H]2O)[C@H]3C1)OCO5 [(+)-HAEMANTHAMINE]
- pIC50 [1]: 5.68
- pIC50 [2]: 5.32
- pIC50 [3]: 5.85
- pIC50 [4]: 5.60
- pIC50 [5]: 5.60

Compound: O[C@H]1[C@H]2c3cc4c(cc3CN3CCC(=C[C@@H]1O)[C@H]23)OCO4 [LYCORINE]
- pIC50 [1]: 5.49
- pIC50 [2]: 5.43
- pIC50 [3]: 5.80
- pIC50 [6]: 5.31
- pIC50 [4]: 5.64
- pIC50 [5]: 5.72

Compound: C/C=C/C=C/C(=O)N1C[C@H](C)NC[C@H]1C [NIGRAGILLIN]
- pIC50 [1]: < 5.00
- pIC50 [2]: < 5.00
- pIC50 [3]: < 5.00
- pIC50 [4]: < 5.00
- pIC50 [5]: < 5.00

Compound: CO[C@@H]1C=C[C@@]23c4cc5c(cc4CO[C@]2(O)CN(C)[C@H]3C1)OCO5 [TAZETTINE]
- pIC50 [1]: < 5.00
- pIC50 [2]: < 5.00
- pIC50 [3]: < 5.00
- pIC50 [4]: < 5.00
- pIC50 [5]: < 5.00

Compound: c1ccc2c(c1)ncc1cc3c(cc12)OCO3 [TRISPHAERIDINE]
- pIC50 [1]: < 5.00
- pIC50 [2]: < 5.00
- pIC50 [3]: < 5.00
- pIC50 [4]: < 5.00
- pIC50 [5]: < 5.00

Reference: ChEMBL document CHEMBL2203151, “Cytotoxic alkaloids from the whole plants of Zephyranthes candida” (J Nat Prod, 2012)
